# Laboratory results reported in the array DNA melting data of Ke et al. (doi:10.1101/2024.01.08.574731).
# Key:
# [1] = folding enthalpy; higher = less favourable; fluorescence melt of hairpins on a sequencing array, two-state fit; settings: sodium 0.088 M
# Outline: (§1)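 Two-state fits, bootstrapped, provided melting temperature and folding enthalpy from Cy3 fluorescence normalised to pre-quench Cy3 and to control constructs. Library hairpins with annealed Cy3 and quencher oligos were imaged on a sequenced MiSeq flow cell in 50 mM Na-HEPES pH 8.0, 25 mM NaCl, at 2.5 °C intervals up to 60 °C. Four replicates were combined with inverse-variance weighting. A 9.35 °C upward shift was applied to fitted temperatures to match UV melts.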
# [2] = melting temperature; fluorescence melt of hairpins on a sequencing array, two-state fit, raised by 9.35 °C to match UV melts; settings: sodium 0.088 M
# Outline: as §1
Sequence,folding enthalpy [1] [kcal/mol],Tm [2] [°C]
GCTGACGAAAGTCCAGC ((((((....))).))),-24.7,54.5
GATCTGGGTCCAGATC ((((((....)))))),-42.5,52.7
GAGGCGGGAAACTGCCTC (((((.(....).))))),-39.1,61.1
GATACCGAAAGGTCATC ((((((....))).))),-17,35.6
GGCGGGCCGAAAGGCGCC (((..(((....)))))),-13.2,62.3
GGGTACGAAAGTAACCCC ((((((....)))..))),-21.9,54.2
GGCCCAGGAAACCGGACC ((.((.(....).)).)),-27.4,33.5
GATCCTTTACAGGATC ((((((....)))))),-51.6,51.1
GGGTTCGGAAACGGATCC ((.(.((....)).).)),-27.2,40.2
GCGCCCTCGAAAGAGCGC (((..(((....)))))),-32,54.3
GAAGACGGAAACGTCTCC (.(((((....))))).),-12.6,39.3
GTTGCCGAAAGGCGCAAC ((((((....)))..))),-8.82,31.9
GATCTGCTTGCAGATC ((((((....)))))),-40.1,67.3
GAACACGAAAGTGTTC ((((((....)))))),-30.9,69
GCCATGCGAAAGCGGGGC (((..((....))..))),-35,65.3
GTCGACGAAAGTCTAGAC ((((((....)))..))),-24,42.3
GTGTCGGGAAACCGATAC ((.((((....)))).)),-28.6,52.1
GGTACCGAAAGGTCCACC ((((((....)))..))),-13.3,41.3
GTCAAACCGAAAGGTGAC (((..(((....)))))),-21.3,45.4
GATCAGGTCCCTGATC ((((((....)))))),-39,54.6
GCCTCTGAAAAGAGGC ((((((....)))))),-37.8,68.9
GGATTCGGAAACGAACCC ((.((((....)))).)),-25.6,45.6
CGTTAACGGAAACGTACG (((..(((....)))))),-17.6,37

Sequence,folding enthalpy [1] [kcal/mol],Tm [2] [°C]
GCTGCCGAAAGGCGAAGC ((((((....)))..))),-15.5,49
GCTGAGCCGAAAGGCAGC (((..(((....)))))),-15.2,51.7
CGGTTGAAAAACCG (((((....))))),-29.6,56.2
GTGCTCGGAAACGAGCGC (.(((((....))))).),-19.4,64.5
GGCTCGCGAAAGCGGCC (((.(((....)))))),-19.2,66.5
GTCTGCACGAAAGTGGAC (((..(((....)))))),-15,34.7
GTTGTACGAAAGTAAAC (((.(((....)))))),-21.9,39.7
GATCTGCAGTCAGATC ((((((....)))))),-34.5,49.2
GATCCCAGGGGGATC ((((((...)))))),-34.7,67
GAGCGTCCGAAAGGACTC (((..(((....)))))),-7.91,30.7
GACCGCGAAAGCGAGTC ((((((....))).))),-20,64.1
GTGCTGGGAAACCAGTAC ((.((((....)))).)),-39.6,51.7
GCATTCCGAAAGGACTGC (((.(((....))).))),-22.2,50.8
GCCTCCCGAAAGGGGGC (((.(((....)))))),-27.1,67.7
GAACCCGAAAGGGCTTC ((((((....))).))),-15,46.3
GGTACCCCGAAAGGGACC (((..(((....)))))),-19.8,46.7
GCCCCTCGAAAGAGGGC (((.(((....)))))),-13,61.5
GAGTAGGCGAAAGCCCTC (((..(((....)))))),-10.8,35.4
GATCAAGGGATTGATC ((((((....)))))),-26.9,44.8
GTGCCAGAAATGGCAC ((((((....)))))),-36.7,67.8
GTTGTCTCGAAAGAGAAC (((..(((....)))))),-22.2,46.1
GGCATTGGAAACAGTGTC (.((.((....)).)).),-17,31.9
GCTATAGGAAACTATAGC (((((((....))))))),-39.5,53.2

Sequence,folding enthalpy [1] [kcal/mol],Tm [2] [°C]
GATCCTCTCGAGGATC ((((((....)))))),-42.4,58
GCATGGCGAAAGCTAGGC ((.(.((....)).).)),-21.6,52.2
GTTCACGAAAGTGAAAAC ((((((....)))..))),-11.7,40.5
GCATACGAAAGTATCTGC ((((((....)))..))),-15.5,37.9
GATCCCGCTGGGATC ((((((...)))))),-37.4,63.2
GCTTTAGGAAACTAAGGC ((.((((....)))).)),-27.7,37
GTCTGCGAAAGCAGAGAC ((((((....)))..))),-9.97,51.4
GCGAAGCGAAAGCTCAGC ((..(((....)))..)),-7.68,41.1
GAAGGCGAAAGCCCCTTC ((((((....)))..))),-9.89,35.1
GGTGTCGAAAGACCCACC ((((((....)))..))),-12.1,45.1
GACAAAGAAATTTGTC ((((((....)))))),-27.6,43.4
GGGACTCCGAAAGGACCC (((..(((....)))))),-16,41.5
GCTGTCGAAAGACGAGC ((((((....))).))),-25.6,54.1
GATCATAGCATGATC ((((((...)))))),-37,49.9
GTAATCGAAAGATGCTAC ((((((....)))..))),-17.3,30.2
GCTGTGCGAAAGCTCGGC ((.(.((....)).).)),-24.6,56
CGCGGACAGCTCCGCG ((((((....)))))),-30.1,68.2
GAAATACGAAAGTATTC (((.(((....)))))),-12.8,38.9
GAATCCGAAAGGAGTTC ((((((....))).))),-15.9,35.3
GTACGCGAAAGCGATAC ((((((....))).))),-13.9,48.2
CGGCTCGGAAACGATCCG (((.(((....))).))),-44.5,49.2
GGCTGTGGAAACACAGTC (.(((((....))))).),-28.2,54.2
GGACACGGAAACGCGTCC ((((.((....)).)))),-46.4,54.6

Sequence,folding enthalpy [1] [kcal/mol],Tm [2] [°C]
GCTGGGCGAAAGCCGAGC (((.(((....))).))),-38.5,58.6
GCATCACGAAAGTGGTGC (((.(((....))).))),-37.8,64.3
GATGACACGAAAGTGATC (((..(((....)))))),-11.4,30.9
GTTAGCGAAAGCTATAAC ((((((....)))..))),-12.7,31.4
GTCCTGGCGAAAGCCGAC (((..(((....)))))),-9.43,32.9
GCACGGCGAAAGCCCGGC ((..(((....)))..)),-15.4,50.1
GTGATGGGAAACCATCAC (((((((....))))))),-43.8,64.6
GGTTCCGAAAGGAAACC ((((((....))).))),-25.9,53.7
GGTGGCGGAAACGCTGCC ((..(((....)))..)),-31.8,54.5
GATCCAGATATGGATC ((((((....)))))),-41.7,57.1
GTGCAACGAAAGTTACAC (((.(((....))).))),-22.6,44.9
GAATTGCGAAAGCATTC (((.(((....)))))),-13.6,36.1
GTGTTCGGAAACAAACAC (((((.(....).))))),-29.7,37.8
GAGGTCGGAAACGACTTC ((.((((....)))).)),-20.9,48.6
GTGAGAGGAAACTTTCAC ((((.((....)).)))),-23.8,35.1
CGCATTCGGAAACGAGCG (((..(((....)))))),-25.9,36.9
GAGGAGCGAAAGCTGCTC (((.(((....))).))),-34,63.7
GAAATCCGAAAGGATTC (((.(((....)))))),-11.2,46.4
GTCTCCGAAAGGAGTGAC ((((((....)))..))),-11.2,36
GGGCTAGAAATAGCCC ((((((....)))))),-30.3,64
GCGGGGGGAAACCTCCGC ((((.((....)).)))),-40.9,66.7
GGTGGAGGAAACTCCATC (.(((((....))))).),-26.6,49.4
GATCTACATCTAGATC ((((((....)))))),-30.7,36.8
